ChEMBL document CHEMBL1649406, “Synthesis and anti-mycobacterial activities of triazoloquinolones” (Eur J Med Chem, 2011)
In brackets after ≈: the same amount, converted by molar mass.

Tested on: Mycobacterium tuberculosis
Assay: Antimycobacterial activity against Mycobacterium bovis BCG after 7 days by broth microdilution method
Assay type: functional
Conditions: variant bovis BCG, 168 h
Outline: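 Strains were pre-grown in Middlebrook 7H11 with OADC. The microdilution assay ran in sealed 96-well plates at 37 °C and was read after 72 h for M. smegmatis mc²155 and after 7 days for M. bovis BCG.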

Compound	MIC [µg/mL]
CCOC(=O)c1cn(C)c2c(ccc3c2nnn3Cc2ccccc2)c1=O	64 (≈ 177 µM)
CCOC(=O)c1cn(CC)c2c(ccc3c2nnn3Cc2ccccc2)c1=O	> 128
C=CCn1cc(C(=O)OCC)c(=O)c2ccc3c(nnn3Cc3ccccc3)c21	64 (≈ 165 µM)
CCCCn1cc(C(=O)OCC)c(=O)c2ccc3c(nnn3Cc3ccccc3)c21	64 (≈ 158 µM)
CCOC(=O)c1cn(C(C)(C)C)c2c(ccc3c2nnn3C)c1=O	8 (≈ 24.4 µM)
C=C(C)Cn1cc(C(=O)OCC)c(=O)c2ccc3c(nnn3C)c21	> 128
CCOC(=O)c1cn(CC2CC2)c2c(ccc3c2nnn3C)c1=O	64 (≈ 196 µM)
CCOC(=O)c1cn(CC2CCC2)c2c(ccc3c2nnn3C)c1=O	64 (≈ 188 µM)
Cn1cc(C(=O)O)c(=O)c2ccc3c(nnn3Cc3ccccc3)c21	4 (≈ 12 µM)
CCn1cc(C(=O)O)c(=O)c2ccc3c(nnn3Cc3ccccc3)c21	16 (≈ 45.9 µM)
C=CCn1cc(C(=O)O)c(=O)c2ccc3c(nnn3Cc3ccccc3)c21	8 (≈ 22.2 µM)
CCCCn1cc(C(=O)O)c(=O)c2ccc3c(nnn3Cc3ccccc3)c21	64 (≈ 170 µM)
Cn1nnc2c3c(ccc21)c(=O)c(C(=O)O)cn3C(C)(C)C	16 (≈ 53.3 µM)
C=C(C)Cn1cc(C(=O)O)c(=O)c2ccc3c(nnn3C)c21	32 (≈ 107 µM)
Cn1nnc2c3c(ccc21)c(=O)c(C(=O)O)cn3CC1CC1	16 (≈ 53.6 µM)
Cn1nnc2c3c(ccc21)c(=O)c(C(=O)O)cn3CC1CCC1	16 (≈ 51.2 µM)
Cn1cc(C(=O)O)c(=O)c2ccc3c(nnn3C)c21	4 (≈ 15.5 µM)
O=C(O)c1cn(C2CC2)c2cc(N3CCNCC3)c(F)cc2c1=O [CIPROFLOXACIN]	0.25 (≈ 0.754 µM)
CC[C@@H](CO)NCCN[C@@H](CC)CO [ETHAMBUTOL]	2 (≈ 9.79 µM)
